Source: ChEMBL document CHEMBL4043132, “3-O-Substituted-3',4',5'-trimethoxyflavonols: Synthesis and cell-based evaluation as anti-prostate cancer agents” (Bioorg Med Chem, 2017)
pIC50: −log10 of the molar value. Each block holds one molecule with its values, some of them ahead of it.

Key:
PC-3 [1] = assay: Induction of apoptosis in human PC3 cells assessed as apoptotic cells at 50 uM after 16 hrs by F2N12S and CYTOX AADvanced double staining-based flow cytometric analysis (reference value: 2 to 3%); assay type: functional
PC-3 [2] = assay: Cell cycle arrest in human PC3 cells assessed as accumulation at S phase at 10 uM after 16 hrs by propidium iodide staining-based flow cytometry (reference value: 9.9%); assay type: functional
DU-145 = assay: Antiproliferative activity against human DU145 cells after 3 days by WST-1 assay; assay type: functional, cell-based; details: DU-145, 72 h
Outline: (§1)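 Cells from ATCC; PC-3 and LNCaP grown in RPMI-1640 and DU145 in EMEM, each with 10% FBS and 1% penicillin/streptomycin, 37 °C, 5% CO2. Seeded 3,200 cells/well and exposed for 3 days to at least five doses, with DMSO as vehicle control. WST-1 reagent added for 3 h at 37 °C, absorbance read at 430 nm. IC50 taken from a linear inhibition plot; mean ± SD of three independent experiments.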

PC-3 [3] = assay: Induction of apoptosis in human PC3 cells assessed as viable cells at 50 uM after 16 hrs by F2N12S and CYTOX AADvanced double staining-based flow cytometric analysis (reference value: 95%); assay type: functional; details: PC-3, 16 h, read-out: Activity
PC-3 [4] = assay: Induction of apoptosis in human PC3 cells assessed as viable cells at 5 uM after 16 hrs by F2N12S and CYTOX AADvanced double staining-based flow cytometric analysis (reference value: 95%); assay type: functional; details: PC-3, 16 h, read-out: Activity
PC-3 [5] = assay: Induction of apoptosis in human PC3 cells assessed as apoptotic cells at 1 uM after 16 hrs by F2N12S and CYTOX AADvanced double staining-based flow cytometric analysis (reference value: 2 to 3%); assay type: functional
PC-3 [6] = assay: Induction of apoptosis in human PC3 cells assessed as apoptotic cells at 10 uM after 16 hrs by F2N12S and CYTOX AADvanced double staining-based flow cytometric analysis (reference value: 2 to 3%); assay type: functional
PC-3 [7] = assay: Cell cycle arrest in human PC3 cells assessed as accumulation at G0/G1 phase at 20 uM after 24 hrs by propidium iodide staining-based flow cytometry (reference value: 37.5%); assay type: functional
PC-3 [8] = assay: Cell cycle arrest in human PC3 cells assessed as accumulation at G2/M phase at 20 uM after 16 hrs by propidium iodide staining-based flow cytometry (reference value: 32.3%); assay type: functional
PC-3 [9] = assay: Induction of apoptosis in human PC3 cells assessed as apoptotic cells after 16 hrs by F2N12S and CYTOX AADvanced double staining-based flow cytometric analysis; assay type: functional, cell-based
PC-3 [10] = assay: Induction of apoptosis in human PC3 cells assessed as viable cells at 10 uM after 16 hrs by F2N12S and CYTOX AADvanced double staining-based flow cytometric analysis (reference value: 95%); assay type: functional; details: PC-3, 16 h, read-out: Activity
LNCaP = assay: Antiproliferative activity against human LNCAP cells after 3 days by WST-1 assay; assay type: functional, cell-based; details: 72 h; outline: as §1
PC-3 [11] = assay: Induction of apoptosis in human PC3 cells assessed as necrotic cells at 10 uM after 16 hrs by F2N12S and CYTOX AADvanced double staining-based flow cytometric analysis (reference value: 2 to 3%); assay type: functional
PC-3 [12] = assay: Induction of apoptosis in human PC3 cells assessed as necrotic cells at 5 uM after 16 hrs by F2N12S and CYTOX AADvanced double staining-based flow cytometric analysis (reference value: 2 to 3%); assay type: functional
PC-3 [13] = assay: Induction of apoptosis in human PC3 cells assessed as necrotic cells at 1 uM after 16 hrs by F2N12S and CYTOX AADvanced double staining-based flow cytometric analysis (reference value: 2 to 3%); assay type: functional
PC-3 [14] = assay: Induction of apoptosis in human PC3 cells assessed as viable cells at 1 uM after 16 hrs by F2N12S and CYTOX AADvanced double staining-based flow cytometric analysis (reference value: 95%); assay type: functional; details: PC-3, 16 h, read-out: Activity
PC-3 [15] = assay: Induction of apoptosis in human PC3 cells assessed as apoptotic cells at 30 uM after 16 hrs by F2N12S and CYTOX AADvanced double staining-based flow cytometric analysis (reference value: 2 to 3%); assay type: functional
PC-3 [16] = assay: Cell cycle arrest in human PC3 cells assessed as accumulation at S phase at 20 uM after 16 hrs by propidium iodide staining-based flow cytometry (reference value: 9.9%); assay type: functional
PC-3 [17] = assay: Induction of apoptosis in human PC3 cells assessed as viable cells at 20 uM after 16 hrs by F2N12S and CYTOX AADvanced double staining-based flow cytometric analysis (reference value: 95%); assay type: functional; details: PC-3, 16 h, read-out: Activity
PC-3 [18] = assay: Cell cycle arrest in human PC3 cells assessed as accumulation at G2/M phase at 10 uM after 16 hrs by propidium iodide staining-based flow cytometry (reference value: 32.3%); assay type: functional
PC-3 [19] = assay: Induction of apoptosis in human PC3 cells assessed as necrotic cells at 100 uM after 16 hrs by F2N12S and CYTOX AADvanced double staining-based flow cytometric analysis (reference value: 2 to 3%); assay type: functional
PC-3 [20] = assay: Antiproliferative activity against human PC3 cells after 3 days by WST-1 assay; assay type: functional, cell-based; details: PC-3, 72 h; outline: as §1
PC-3 [21] = assay: Cell cycle arrest in human PC3 cells assessed as accumulation at G0/G1 phase at 10 uM after 16 hrs by propidium iodide staining-based flow cytometry (reference value: 34.1%); assay type: functional
PC-3 [22] = assay: Cell cycle arrest in human PC3 cells assessed as accumulation at S phase at 20 uM after 24 hrs by propidium iodide staining-based flow cytometry (reference value: 8.0%); assay type: functional
PC-3 [23] = assay: Cell cycle arrest in human PC3 cells assessed as accumulation at S phase at 10 uM after 24 hrs by propidium iodide staining-based flow cytometry (reference value: 8.0%); assay type: functional
PC-3 [24] = assay: Cell cycle arrest in human PC3 cells assessed as accumulation at G2/M phase at 10 uM after 24 hrs by propidium iodide staining-based flow cytometry (reference value: 27.8%); assay type: functional
PC-3 [25] = assay: Cell cycle arrest in human PC3 cells assessed as accumulation at G0/G1 phase at 10 uM after 24 hrs by propidium iodide staining-based flow cytometry (reference value: 37.5%); assay type: functional
PC-3 [26] = assay: Induction of apoptosis in human PC3 cells assessed as necrotic cells at 50 uM after 16 hrs by F2N12S and CYTOX AADvanced double staining-based flow cytometric analysis (reference value: 2 to 3%); assay type: functional
PC-3 [27] = assay: Induction of apoptosis in human PC3 cells assessed as apoptotic cells at 20 uM after 16 hrs by F2N12S and CYTOX AADvanced double staining-based flow cytometric analysis (reference value: 2 to 3%); assay type: functional
PC-3 [28] = assay: Induction of apoptosis in human PC3 cells assessed as apoptotic cells at 100 uM after 16 hrs by F2N12S and CYTOX AADvanced double staining-based flow cytometric analysis (reference value: 2 to 3%); assay type: functional
PWR-1E = assay: Antiproliferative activity against human PWR-1E cells after 3 days by WST-1 assay; assay type: cell-based; details: 72 h
Outline: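 PWR-1E benign prostate epithelial cells grown in keratinocyte serum-free medium with bovine pituitary extract and recombinant human EGF. Seeded 3,200 cells/well and treated for 3 days at 37 °C, with DMSO as vehicle control. WST-1 reagent added for 3 h, absorbance read at 430 nm. IC50 from a linear inhibition plot over at least five doses; mean ± SD, n = 3.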

PC-3 [29] = assay: Cell cycle arrest in human PC3 cells assessed as accumulation at G2/M phase at 20 uM after 24 hrs by propidium iodide staining-based flow cytometry (reference value: 27.8%); assay type: functional
PC-3 [30] = assay: Induction of apoptosis in human PC3 cells assessed as viable cells at 100 uM after 16 hrs by F2N12S and CYTOX AADvanced double staining-based flow cytometric analysis (reference value: 95%); assay type: functional; details: PC-3, 16 h, read-out: Activity
PC-3 [31] = assay: Induction of apoptosis in human PC3 cells assessed as necrotic cells at 30 uM after 16 hrs by F2N12S and CYTOX AADvanced double staining-based flow cytometric analysis (reference value: 2 to 3%); assay type: functional
PC-3 [32] = assay: Induction of apoptosis in human PC3 cells assessed as necrotic cells at 20 uM after 16 hrs by F2N12S and CYTOX AADvanced double staining-based flow cytometric analysis (reference value: 2 to 3%); assay type: functional
[33] = Cmax in C57BL/6J mouse prostate at 240 mg/kg, po administered as single dose measured after 6 hrs post administration; assay type: ADME, organism-based, Prostate gland; design: dose 240 mg/kg, route oral
PC-3 [34] = assay: Induction of apoptosis in human PC3 cells assessed as apoptotic cells at 5 uM after 16 hrs by F2N12S and CYTOX AADvanced double staining-based flow cytometric analysis (reference value: 2 to 3%); assay type: functional
PC-3 [35] = assay: Induction of apoptosis in human PC3 cells assessed as viable cells at 30 uM after 16 hrs by F2N12S and CYTOX AADvanced double staining-based flow cytometric analysis (reference value: 95%); assay type: functional; details: PC-3, 16 h, read-out: Activity
PC-3 [36] = assay: Cell cycle arrest in human PC3 cells assessed as accumulation at G0/G1 phase at 20 uM after 16 hrs by propidium iodide staining-based flow cytometry (reference value: 34.1%); assay type: functional

pIC50 (DU-145): 4.57
pIC50 (LNCaP): 4.83
pIC50 (PC-3 [20]): 4.49
Cmax [33]: 18.4 nM
SMILES: COc1cc(-c2oc3ccccc3c(=O)c2O)cc(OC)c1OC
Activity (PC-3 [1]): 61%
Activity (PC-3 [2]): 12.3%
viability at 50 µM (PC-3 [3]): 45%
viability at 5 µM (PC-3 [4]): 81%
Activity (PC-3 [5]): 6%
Activity (PC-3 [6]): 39%
Activity (PC-3 [7]): 33.8%
Activity (PC-3 [8]): 26.6%
Activity (PC-3 [9]): Dose-dependent effect
viability at 10 µM (PC-3 [10]): 66%
Activity (PC-3 [11]): 2%
Activity (PC-3 [12]): 2%
Activity (PC-3 [13]): 2%
viability at 1 µM (PC-3 [14]): 90%
Activity (PC-3 [15]): 54%
Activity (PC-3 [16]): 11.7%
viability at 20 µM (PC-3 [17]): 47%
Activity (PC-3 [18]): 33%
Activity (PC-3 [19]): 3%
Activity (PC-3 [21]): 31.2%
Activity (PC-3 [22]): 6%
Activity (PC-3 [23]): 6%
Activity (PC-3 [24]): 33.3%
Activity (PC-3 [25]): 34.6%
Activity (PC-3 [26]): 2%
Activity (PC-3 [27]): 50%
Activity (PC-3 [28]): 73%
pIC50 (PWR-1E): < 4.30
Activity (PC-3 [29]): 31.2%
viability at 100 µM (PC-3 [30]): 24%
Activity (PC-3 [31]): 2%
Activity (PC-3 [32]): 3%
Activity (PC-3 [34]): 11%
viability at 30 µM (PC-3 [35]): 43%
Activity (PC-3 [36]): 33.3%

pIC50 (DU-145): 4.91
pIC50 (LNCaP): 5.29
pIC50 (PC-3 [20]): 5.24
SMILES: CCCCCN(CCCCC)CCCOc1c(-c2cc(OC)c(OC)c(OC)c2)oc2ccccc2c1=O
Activity (PC-3 [1]): 65%
Activity (PC-3 [2]): 4.5%
viability at 50 µM (PC-3 [3]): 0%
viability at 5 µM (PC-3 [4]): 46%
Activity (PC-3 [5]): 10%
Activity (PC-3 [6]): 93%
Activity (PC-3 [7]): 59.8%
Activity (PC-3 [8]): 34.8%
Activity (PC-3 [9]): Dose-dependent effect
viability at 10 µM (PC-3 [10]): 3%
Activity (PC-3 [11]): 4%
Activity (PC-3 [12]): 3%
Activity (PC-3 [13]): 2%
viability at 1 µM (PC-3 [14]): 87%
Activity (PC-3 [15]): 92%
Activity (PC-3 [16]): 6.5%
viability at 20 µM (PC-3 [17]): 0%
Activity (PC-3 [18]): 28.6%
Activity (PC-3 [19]): 72%
Activity (PC-3 [21]): 51.3%
Activity (PC-3 [22]): 1.9%
Activity (PC-3 [23]): 3.7%
Activity (PC-3 [24]): 25.4%
Activity (PC-3 [25]): 52.6%
Activity (PC-3 [26]): 35%
Activity (PC-3 [27]): 94%
Activity (PC-3 [28]): 27%
pIC50 (PWR-1E): 4.83
Activity (PC-3 [29]): 26.4%
viability at 100 µM (PC-3 [30]): 0%
Activity (PC-3 [31]): 8%
Activity (PC-3 [32]): 6%
Activity (PC-3 [34]): 51%
viability at 30 µM (PC-3 [35]): 0%
Activity (PC-3 [36]): 40.8%
